Results reported in ChEMBL document CHEMBL1133084, “Synthesis of novel 3,7-substituted-2-(3',4'-dihydroxyphenyl)flavones with improved antioxidant activity” (J Med Chem, 2000).

What was measured:
Rattus norvegicus = organism: Rattus norvegicus; assay: Inhibitory effect on the oxidative degradation of membrane lipids (lipid peroxidation assay) in microsomes of rat.; format: functional
Summary of the method: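 Liver microsomes from male Wistar rats (200–220 g), washed in 50 mM Tris-HCl pH 7.4 and heat-inactivated at 100 °C ≥2 min, then diluted to 1.5 mg/mL. Peroxidation started with 10 μM FeSO4; final DMSO ≤2.5%. TBA-reactive substances sampled at 0–60 min and absorbance read at 535-600 nm after heating. IC50 interpolated from % inhibition at several concentrations; mean ± SEM, n = 3-5.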

[1] = Antioxidant activity was determined using trolox equivalent antioxidant capacity assay.; format: functional
Summary of the method: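 ABTS (1.23 mg/mL) and ABAP (3.96 mg/mL) in 50 mM phosphate buffer pH 7.4 heated 70 °C for 20 min to generate ABTS radical. Test compound (stock in N2-purged DMSO:water 1:1; final DMSO ≤0.25%) incubated with ABTS•+ solution 5 min at 37 °C. Absorbance read at 734 nm. Trolox calibration 0–20 μM; TEAC = mM trolox equivalent to 1 mM compound.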

| Structure (SMILES) | IC50 (Rattus norvegicus) [nM] | Activity [1] [mM] |
| --- | --- | --- |
| CN(C)CCCOc1ccc2c(=O)cc(-c3ccc(O)c(O)c3)oc2c1 | 8100 | 2.9 |
| O=c1cc(-c2ccc(O)c(O)c2)oc2cc(OCCO)ccc12 | 16400 | 4.3 |
| C[N+](C)(C)CCCOc1ccc2c(=O)cc(-c3ccc(O)c(O)c3)oc2c1 | 37300 | 1.9 |
| C[N+](C)(C)CCCOc1c(-c2ccc(O)c(O)c2)oc2cc(O)ccc2c1=O | 3800 | 5.1 |
| O=c1c(O)c(-c2ccc(O)c(O)c2)oc2cc(OCCO)ccc12 | 13800 | 4.9 |
| O=c1cc(-c2ccc(O)c(O)c2)oc2cc(O)ccc12 | 11000 | 4.3 |
| O=c1c(OCCO)c(-c2ccc(O)c(O)c2)oc2cc(O)ccc12 | 21700 | 3.4 |
| O=c1c(O)c(-c2ccc(O)c(O)c2)oc2ccccc12 | 1800 | 4.5 |
| COc1ccc2c(=O)cc(-c3ccc(O)c(O)c3)oc2c1 | 2500 | 3.3 |
| O=C(O)COc1c(-c2ccc(O)c(O)c2)oc2ccccc2c1=O | 6500 | 7.6 |

The next compounds have a lower IC50 (Rattus norvegicus) than those just listed; values first:

| IC50 (Rattus norvegicus) [nM] | Structure (SMILES) | Activity [1] [mM] |
| --- | --- | --- |
| 1000 | CN(C)CCCOc1c(-c2ccc(O)c(O)c2)oc2ccccc2c1=O | 3.4 |
| 200 | O=c1c(O)c(-c2ccc(O)c(O)c2)oc2cc(O)ccc12 [FISETIN] | 5.6 |
| 1300 | COc1c(-c2ccc(O)c(O)c2)oc2ccccc2c1=O | 4.4 |
| 600 | O=c1c(OCCO)c(-c2ccc(O)c(O)c2)oc2ccccc12 | 4.4 |
| 1000 | C[N+](C)(C)CCCCCCCCOc1c(-c2ccc(O)c(O)c2)oc2ccccc2c1=O | 3.3 |
| 1200 | C[N+](C)(C)CCCOc1c(-c2ccc(O)c(O)c2)oc2ccccc2c1=O | 4.2 |
| 1600 | COc1c(-c2ccc(O)c(O)c2)oc2cc(O)ccc2c1=O | 5.9 |
| 1400 | C[N+](C)(C)CCCCCCOc1c(-c2ccc(O)c(O)c2)oc2ccccc2c1=O | 4.3 |
